# Calls of active or inactive are those of the source.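 Rule for the calls, unless noted: active = inhibition at or above 50% at 10 µM; inactive = inhibition below 50%.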
# Columns and labels:
# [1] = inhibitors of TNFa-induced NFkB p65 translocation, primary screen, imaging, HUVEC, MLSMR starter and 10KST1 sets (AID 438;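 active = inhibition above 20% together with a positive visual image hit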;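 note: compound added about 3h40 before a 20 min TNFalpha stimulation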;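 for inhibition: signal is the nuclear over cytoplasmic p65 intensity ratio per well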); details: HUVEC TNFa-induced p65 nuclear translocation; cell count: measured here: nuclei count (cytotoxicity indicator), at 2.08 µM; inhibition: at 2 µM, stronger effect = higher value, 0% TNFa-plus-vehicle, 100% no-TNFa wells
# [2] = reduction of polyQ htt aggregates in cells – imaging, exon1htt(103Q)mCFP cells, high-content imaging, primary screen (AID 483;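 active = visual image review flags a hit and inhibition of aggregation exceeds 20%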;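 note: compound exposure lasted 3 days before fixation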;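 for nuclei count: percent of the per-plate median nuclei count of sample wells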); details: exon1htt(103Q)mCFP cell line, aggregate imaging, at 2 µM; inhibition of aggregation: stronger effect = higher value; nuclei count: measured here: cell count, toxicity
# [3] = endothelial E-selectin expression blockers – imaging, HUVEC, immunofluorescence, MLSMR starter and 10KST1 sets, primary screen (AID 487;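 active = visually confirmed hit in the image check and inhibition above 20%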;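 for inhibition: signal is fraction of cell area covered by stained E-selectin grains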;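 for nuclei count: 100% = median nuclei count of all wells on the same plate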); details: HUVEC TNFalpha-induced E-selectin immunofluorescence imaging, at 2 µM; inhibition: stronger effect = higher value; nuclei count: measured here: cell number, toxicity
# [4] = molecular target: Voltage-gated potassium channel subunit beta-2 (Rattus norvegicus) (UniProt P62483); experiment: inhibitors of rat Kvbeta2 reductase activity – biochemical, NADPH fluorescence, primary screen (AID 622;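 active = fluorescence slope higher than the sample average by over 3 SD, cut at about -0.22 in these data, passing the limit was not always enough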;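 note: slope of raw intensity against log time taken from 70 to 1610 s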); details: recombinant KvBeta, 4-cyanobenzaldehyde reduction, at 10 µM, stronger effect = higher value
# Voltage-gated potassium channel subunit beta-2 (Rattus norvegicus), sequence (P62483 whole entry, looked up): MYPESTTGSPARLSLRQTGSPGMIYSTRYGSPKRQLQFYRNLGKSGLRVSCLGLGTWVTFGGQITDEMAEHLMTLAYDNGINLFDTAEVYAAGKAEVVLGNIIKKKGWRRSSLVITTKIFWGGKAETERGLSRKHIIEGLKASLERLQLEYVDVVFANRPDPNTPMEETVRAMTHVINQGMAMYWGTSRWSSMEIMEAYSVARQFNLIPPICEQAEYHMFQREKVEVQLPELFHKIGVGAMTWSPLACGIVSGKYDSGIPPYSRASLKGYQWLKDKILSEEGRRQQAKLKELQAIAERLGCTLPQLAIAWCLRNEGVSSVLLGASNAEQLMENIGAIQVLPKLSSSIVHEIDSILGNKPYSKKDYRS
# [5] = molecular target: Voltage-gated potassium channel subunit beta-2 (Rattus norvegicus) (UniProt P62483); experiment: enhancers of rat Kvbeta2 NADPH turnover – biochemical, NADPH fluorescence, primary screen (AID 623;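 active = NADPH fluorescence slope more negative than the mean of all samples by about 3 SD, 99.7% confidence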;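 note: fluorescence intensity change per second fitted from 20 to 320 s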); details: Recombinant KvBeta, NADPH fluorescence decrease slope, 10 min; at 10 µM; stronger effect = lower value
# [6] = molecular target: Muscarinic acetylcholine receptor M4 (Homo sapiens) (UniProt P08173); experiment: M4-linked GIRK flux change, two-sided – cell-based, HEK293 M4/GIRK, thallium flux, BTC-AM, M4 allosteric agonist project, primary screen (AID 625;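 active = fluorescence slope after compound addition differing from the mean of all tested samples at 99.7% confidence, mostly higher but some lower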;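 note: thallium influx through GIRK channels coupled to M4 in HEK293 cells with BTC-AM dye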); details: at 10 µM, actives lie on both sides
# Muscarinic acetylcholine receptor M4 (Homo sapiens), sequence (P08173 whole entry, looked up): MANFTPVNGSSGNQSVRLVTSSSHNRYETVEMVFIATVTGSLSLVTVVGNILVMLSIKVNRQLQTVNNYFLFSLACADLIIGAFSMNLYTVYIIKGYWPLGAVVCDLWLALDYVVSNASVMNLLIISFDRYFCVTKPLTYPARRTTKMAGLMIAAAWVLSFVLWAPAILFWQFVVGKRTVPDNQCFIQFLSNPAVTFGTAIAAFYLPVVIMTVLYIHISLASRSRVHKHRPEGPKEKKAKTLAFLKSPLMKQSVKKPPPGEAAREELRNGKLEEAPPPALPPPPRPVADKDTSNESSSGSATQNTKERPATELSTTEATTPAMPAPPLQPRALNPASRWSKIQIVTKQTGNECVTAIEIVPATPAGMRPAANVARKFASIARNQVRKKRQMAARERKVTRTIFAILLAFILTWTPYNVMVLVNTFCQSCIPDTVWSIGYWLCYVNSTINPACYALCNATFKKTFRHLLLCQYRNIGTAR
# How it was run: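 Material: M4/GIRK1/GIRK2 stable HEK293 cell line. Medium: pH 7.3 thallium assay buffer. Dosing: single compound concentration, 10 µM final. Schedule: 1 h dye loading, 2 min kinetic read. Measured by: kinetic fluorescence with BTC-AM dye. Read-out: post-addition slope, 15–24 s, of baseline-normalized fluorescence. Benchmarks: carbachol and DMSO controls.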
# [7] = blockers of RIG-like receptor reporter activation – cell-based, Sendai virus stimulus, luciferase, 10K MLSCN set, TLR/RLR signaling modifier project, primary screen (AID 602276); details: HEK293 RL24 IRF3 luciferase reporter, at 10 µM, stronger effect = higher value;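 note: firefly luciferase from ISG56 promoter only with Renilla not read in this screen; 0% = Sendai virus plus DMSO and 100% = medium plus DMSO without virus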
# [8] = TLR3 IRF3 reporter activation blockers – cell-based, poly I:C stimulus, luciferase, 10K MLSCN set, primary screen (AID 602277;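 active = inhibition of the reporter signal at or above 50%; inactive = inhibition below 50%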); details: HEK293-TLR3 RL24 IRF3 luciferase reporter, at 10 µM, stronger effect = higher value
smiles,measurement,setting,value
CCS(=O)(=O)c1nc2ccccc2n1CC(=O)N1CCCCC1,cell count,[1],507
same,inhibition,[1],9.7% (inactive)
same,inhibition of aggregation,[2],-6.2% (inactive)
same,nuclei count,[2],89.2%
same,inhibition,[3],-32.9% (inactive)
same,nuclei count,[3],99.3%
same,fluorescence slope,[4],-0.425 (inactive)
same,NADPH fluorescence slope,[5],-2.1e-05 (inactive)
same,fluorescence slope,[6],0.00578 (inactive)
same,inhibition,[7],17.6% (inactive)
same,inhibition,[8],27% (inactive)
Cc1cc(=O)oc2cc(OCC(=O)OCc3nnc(-c4ccccc4)o3)ccc12,cell count,[1],527
same,inhibition,[1],-7.7% (inactive)
same,inhibition of aggregation,[2],5.8% (inactive)
same,nuclei count,[2],123%
same,inhibition,[3],-10.9% (inactive)
same,nuclei count,[3],121%
same,fluorescence slope,[4],-0.399 (inactive)
same,NADPH fluorescence slope,[5],2.8e-05 (inactive)
same,fluorescence slope,[6],0.00584 (inactive)
same,inhibition,[7],6.17% (inactive)
same,inhibition,[8],7.89% (inactive)
Nc1c(C(=O)NCCc2ccccc2)nnn1Cc1ccccc1,cell count,[1],564
same,inhibition,[1],4.8% (inactive)
same,inhibition of aggregation,[2],24.6% (inactive)
same,nuclei count,[2],69.8%
same,inhibition,[3],-6.5% (inactive)
same,nuclei count,[3],98.3%
same,fluorescence slope,[4],-0.571 (inactive)
same,NADPH fluorescence slope,[5],-4.3e-05 (inactive)
same,fluorescence slope,[6],0.00544 (inactive)
same,inhibition,[7],-11.8% (inactive)
same,inhibition,[8],-13.7% (inactive)
CCCC(=O)Nc1ccc(NC(=O)C2CC2)cn1,cell count,[1],471
same,inhibition,[1],-17.9% (inactive)
same,inhibition of aggregation,[2],-28.9% (inactive)
same,nuclei count,[2],99.8%
same,inhibition,[3],-79.6% (inactive)
same,nuclei count,[3],112%
same,fluorescence slope,[4],-0.527 (inactive)
same,NADPH fluorescence slope,[5],1.9e-05 (inactive)
same,fluorescence slope,[6],0.00449 (inactive)
same,inhibition,[7],14.1% (inactive)
same,inhibition,[8],-13.6% (inactive)
CCC(=O)c1ccc(OCCN2CCOCC2)cc1,cell count,[1],387
same,inhibition,[1],-5.3% (inactive)
same,inhibition of aggregation,[2],-1.8% (inactive)
same,nuclei count,[2],107%
same,inhibition,[3],-104% (inactive)
same,nuclei count,[3],120%
same,fluorescence slope,[4],-0.566 (inactive)
same,NADPH fluorescence slope,[5],-4.5e-05 (inactive)
same,fluorescence slope,[6],0.00623 (inactive)
same,inhibition,[7],6.75% (inactive)
same,inhibition,[8],7.43% (inactive)
Cc1onc(-c2ccccc2)c1C(=O)N1CCCSC1=Nc1ccccc1,cell count,[1],665
same,inhibition,[1],6.5% (inactive)
same,inhibition of aggregation,[2],12.6% (inactive)
same,nuclei count,[2],110%
same,inhibition,[3],29.1% (inactive)
same,nuclei count,[3],79.6%
same,fluorescence slope,[4],-0.567 (inactive)
same,NADPH fluorescence slope,[5],-5.7e-05 (inactive)
same,fluorescence slope,[6],0.00639 (inactive)
same,inhibition,[7],10.2% (inactive)
same,inhibition,[8],31.9% (inactive)
c1ccc(CNc2ccc3c(c2)ncn3C2CCCCC2)nc1,cell count,[1],171
same,inhibition,[1],-4.9% (inactive)
same,inhibition of aggregation,[2],20% (inactive)
same,nuclei count,[2],78.3%
same,inhibition,[3],-12.5% (inactive)
same,nuclei count,[3],97%
same,fluorescence slope,[4],-0.58 (inactive)
same,NADPH fluorescence slope,[5],4.2e-05 (inactive)
same,fluorescence slope,[6],0.00406 (inactive)
same,inhibition,[7],-10.6% (inactive)
same,inhibition,[8],-24.3% (inactive)
